ChEMBL document CHEMBL4020726, “Discovery of 2-((4,6-dimethylpyrimidin-2-yl)thio)-N-phenylacetamide derivatives as new potent and selective human sirtuin 2 inhibitors” (Eur J Med Chem, 2017)
The source made the active and inactive calls. No cut-off for these calls is given here.

Assays:
[1] = target: T1, NAD-dependent protein deacetylase sirtuin-2 (Homo sapiens) (UniProt Q8IXJ6); assay: Inhibition of human SIRT2 at 5 uM
T1 sequence (whole entry): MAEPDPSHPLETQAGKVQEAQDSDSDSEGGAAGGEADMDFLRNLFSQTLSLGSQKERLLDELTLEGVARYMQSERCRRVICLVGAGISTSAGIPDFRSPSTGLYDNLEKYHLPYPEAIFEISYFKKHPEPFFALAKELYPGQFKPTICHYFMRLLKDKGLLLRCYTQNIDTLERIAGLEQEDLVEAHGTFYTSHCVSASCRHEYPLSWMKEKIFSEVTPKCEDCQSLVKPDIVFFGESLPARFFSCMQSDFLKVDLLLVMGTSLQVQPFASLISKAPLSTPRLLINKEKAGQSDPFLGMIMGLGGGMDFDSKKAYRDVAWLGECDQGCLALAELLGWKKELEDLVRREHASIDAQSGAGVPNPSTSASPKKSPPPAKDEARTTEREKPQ

[2] = target: T1, NAD-dependent protein deacetylase sirtuin-2 (Homo sapiens); assay: Inhibition of human SIRT2 at 50 uM
[3] = target: T2, NAD-dependent protein deacetylase sirtuin-1 (Homo sapiens, UniProt Q96EB6); assay: Inhibition of SIRT1 (unknown origin)
T2 sequence (Q96EB6 whole entry): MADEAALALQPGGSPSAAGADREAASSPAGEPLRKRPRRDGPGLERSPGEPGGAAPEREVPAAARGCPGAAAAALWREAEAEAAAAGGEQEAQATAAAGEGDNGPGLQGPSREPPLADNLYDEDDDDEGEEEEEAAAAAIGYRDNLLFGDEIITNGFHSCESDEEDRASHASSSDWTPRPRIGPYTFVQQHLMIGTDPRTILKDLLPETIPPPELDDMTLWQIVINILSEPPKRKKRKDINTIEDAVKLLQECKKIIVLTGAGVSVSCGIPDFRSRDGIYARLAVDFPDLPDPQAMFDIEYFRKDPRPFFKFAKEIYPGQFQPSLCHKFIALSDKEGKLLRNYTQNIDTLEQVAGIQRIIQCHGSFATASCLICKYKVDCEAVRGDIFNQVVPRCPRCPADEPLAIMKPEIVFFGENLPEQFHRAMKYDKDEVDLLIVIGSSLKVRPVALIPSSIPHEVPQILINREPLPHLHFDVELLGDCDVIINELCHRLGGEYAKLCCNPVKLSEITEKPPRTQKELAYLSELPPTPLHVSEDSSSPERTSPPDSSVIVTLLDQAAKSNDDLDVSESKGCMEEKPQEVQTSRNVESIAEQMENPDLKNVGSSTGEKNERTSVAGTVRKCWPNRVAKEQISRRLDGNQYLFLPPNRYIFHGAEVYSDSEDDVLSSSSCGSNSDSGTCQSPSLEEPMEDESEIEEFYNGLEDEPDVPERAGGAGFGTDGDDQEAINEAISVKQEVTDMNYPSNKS

[4] = target: T3, NAD-dependent protein deacetylase sirtuin-3, mitochondrial (Homo sapiens, UniProt Q9NTG7); assay: Inhibition of SIRT3 (unknown origin)
T3 sequence (Q9NTG7 whole entry): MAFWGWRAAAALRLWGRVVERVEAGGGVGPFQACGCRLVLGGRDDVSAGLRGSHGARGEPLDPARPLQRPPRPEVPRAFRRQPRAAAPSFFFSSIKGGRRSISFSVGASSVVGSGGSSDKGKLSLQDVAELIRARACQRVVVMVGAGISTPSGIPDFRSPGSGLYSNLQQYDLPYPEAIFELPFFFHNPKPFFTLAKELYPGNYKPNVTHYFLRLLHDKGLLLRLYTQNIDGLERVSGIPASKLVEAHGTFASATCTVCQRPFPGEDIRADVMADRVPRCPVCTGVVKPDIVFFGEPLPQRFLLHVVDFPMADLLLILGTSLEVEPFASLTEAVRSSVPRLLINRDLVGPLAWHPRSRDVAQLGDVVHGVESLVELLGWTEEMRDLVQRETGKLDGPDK

MCF7 [5] = assay: Growth inhibition of human MCF7 cells at 50 uM after 120 hrs by MTT assay; assay type: functional
In short: (§1)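 MCF-7 cells were kept in high-glucose DMEM with 10% FBS and penicillin/streptomycin, split at 80–90% confluency and used within 10 passages. They were seeded at 3000 cells/well, grown 24 h, then exposed for 120 h at 37°C, 5% CO2 (final DMSO 1% v/v). MTT formazan was dissolved in acidified 20% SDS and read at 570 nm. Triplicates; experiments repeated at least twice.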

MCF7 [6] = assay: Growth inhibition of human MCF7 cells after 120 hrs by MTT assay; assay type: functional, cell-based; in short: as §1
[7] = Growth inhibition of human HL7702 cells at 100 uM after 120 hrs by MTT assay; assay type: cell-based; conditions: HL7702 (L02) cells, read-out: GI

SMILES	inhibition [1] [%]	inhibition [2] [%]	further results
Cc1cc(C)nc(SCC(=O)Nc2cccc(COc3ccc4ccccc4c3)c2)n1	59	84	
Cc1cc(C)nc(SCC(=O)Nc2cccc(Nc3ccccc3)c2)n1	61	95	
Cc1cc(C)nc(SCC(=O)Nc2ccc(NCc3ccccc3)cc2)n1	9	55	
Cc1cc(C)nc(SCC(=O)Nc2cccc(Oc3ccccc3)c2)n1	49	92	
Cc1cc(C)nc(SCC(=O)Nc2ccc(CNc3ccccc3)cc2)n1	20	72	
Cc1cc(C)nc(SCC(=O)Nc2cccc(COc3cccc4cccnc34)c2)n1	41	73	
Cc1cc(C)nc(SCC(=O)Nc2cccc(COc3ccc(NS(=O)(=O)C4CC4)cc3)c2)n1	67	95	
Cc1cc(C)nc(SCC(=O)Nc2cccc(COc3ccc(NC(=O)c4cccs4)cc3)c2)n1			IC50 [3]: > 300 µM; IC50 [4]: > 300 µM; inhibition of growth at 50 µM (MCF7 [5]; MCF7, 120 h, read-out: GI): > 50%; growth inhibition (GI) (MCF7 [6]): Dose-dependent effect; inhibition at 120 h, 100 µM [7]: 3%
Cc1cc(C)nc(SCC(=O)Nc2ccc(Nc3ccccc3)cc2)n1	19	72	
Cc1cc(C)nc(SCC(=O)Nc2cccc(COc3ccc4[nH]ncc4c3)c2)n1	57	91	
Cc1cc(C)nc(SCC(=O)Nc2ccc(Oc3ccccc3)cc2)n1	42	78	
Cc1cc(C)nc(SCC(=O)Nc2cccc(CNc3ccccc3)c2)n1	49	90	
Cc1cc(C)nc(SCC(=O)Nc2ccc(NCc3cccs3)cc2)n1	15	70	
CC(=O)Nc1cccc(OCc2cccc(NC(=O)CSc3nc(C)cc(C)n3)c2)c1	68	99	
O=C(Nc1ccccc1-c1cn2c(CN3CCNCC3)csc2n1)c1cnc2ccccc2n1			IC50 [4]: 0.85 µM
Cc1cc(C)nc(SCC(=O)Nc2ccc(NCc3ccncc3)cc2)n1	10	43	
Cc1cc(C)nc(SCC(=O)Nc2cccc(C(=O)c3ccccc3)c2)n1	40	89	
Cc1cc(C)nc([S+]([O-])CC(=O)Nc2ccc(Oc3ccccc3)cc2)n1 (centres undefined)	34	79	

SMILES	inhibition [1] [%]	inhibition [2] [%]	further results
Cc1cc(C)nc(SCC(=O)Nc2cccc(OCc3ccccc3)c2)n1	59	92	
Cc1cc(C)nc(SCC(=O)Nc2ccc(C(=O)c3ccccc3)cc2)n1	22	74	
Cc1cc(C)nc(SCC(=O)Nc2ccc(Cc3ccccc3)cc2)n1	70	74	
Cc1cc(C)nc(SCC(=O)Nc2cccc(NCc3cccs3)c2)n1	60	93	
Cc1cc(C)nc(SCC(=O)Nc2ccc(COc3ccccc3)cc2)n1	1	24	growth inhibition (GI) (MCF7 [5]): inactive; inhibition at 120 h, 100 µM [7]: 6%
Cc1cc(C)nc(S(=O)(=O)CC(=O)Nc2ccc(Oc3ccccc3)cc2)n1	-2	21	
Cc1cc(C)nc(SCC(=O)Nc2cccc(COc3ccc(NS(=O)(=O)c4ccccc4)cc3)c2)n1	73	87	
Cc1cc(C)nc(SCC(=O)Nc2ccc(NCc3ccco3)cc2)n1	17	58	
Cc1ccc(C(=O)Nc2ccc(S(=O)(=O)O)c3cc(S(=O)(=O)O)cc(S(=O)(=O)O)c23)cc1NC(=O)c1cccc(NC(=O)Nc2cccc(C(=O)Nc3cc(C(=O)Nc4ccc(S(=O)(=O)O)c5cc(S(=O)(=O)O)cc(S(=O)(=O)O)c45)ccc3C)c2)c1	31	73	
Cc1cc(C)nc(SCC(=O)Nc2ccc(C(O)c3ccccc3)cc2)n1 (centres undefined)	26	75	
Cc1cc(C)nc(SCC(=O)Nc2cccc(COc3ccccc3)c2)n1	71	96	
CC(=O)Nc1ccc(OCc2cccc(NC(=O)CSc3nc(C)cc(C)n3)c2)cc1	62	92	
Cc1cc(C)nc(SCC(=O)Nc2cccc(COc3cccc4ccccc34)c2)n1	42	79	
Cc1cc(C)nc(SCC(=O)Nc2cccc(C(O)c3ccccc3)c2)n1 (centres undefined)	18	78	
Cc1cc(C)nc(SCC(=O)Nc2cccc(NCc3ccccc3)c2)n1	64	95	
Cc1cc(C)nc(SCC(=O)Nc2ccc(OCc3ccccc3)cc2)n1	40	62	
Cc1cc(C)nc(SCC(=O)Nc2cccc(Cc3ccccc3)c2)n1	73	96	
